Hits are enriched below; roughly 3.5% of the tested compounds scored in any of these assays.
MrgX1 allo act: positive allosteric modulators of MrgX1, primary screen, HEK293 cells, Fluo-4 calcium flux. Mas-related G-protein coupled receptor member X1 (Homo sapiens), Q96LB2. FDSS; active compounds read high. B-score at 10 µM. 310,000 compounds, 0.63% hits. AID 588675, 2011;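 active = plate-corrected calcium response at least 3 library SD above typical, normal starting fluorescence, not activating the receptor alone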;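 note: compound read alongside a low EC10 to EC30 dose of BAM8-22 agonist; peak minus trough fluorescence over baseline measured at the second addition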
Target sequence (Q96LB2 whole entry, looked up): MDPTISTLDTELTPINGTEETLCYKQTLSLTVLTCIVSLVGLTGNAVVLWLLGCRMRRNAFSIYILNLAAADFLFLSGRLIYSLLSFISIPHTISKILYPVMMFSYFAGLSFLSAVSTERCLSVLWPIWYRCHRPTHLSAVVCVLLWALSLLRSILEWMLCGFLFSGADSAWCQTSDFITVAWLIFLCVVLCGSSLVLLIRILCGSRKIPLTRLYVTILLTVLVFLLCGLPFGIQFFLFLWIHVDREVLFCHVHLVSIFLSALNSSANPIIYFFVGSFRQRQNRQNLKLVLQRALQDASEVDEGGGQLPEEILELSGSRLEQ
RGS4 act: RGS4 potentiators or activators, primary screen, cell-based, HEK293 M3R inducible RGS4, calcium flux | carbachol calcium flux Fluo4; active compounds read low | AID 463111, 2010 | B-score at 10 µM | 310,000 compounds, 0.92% hits;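 active = B-score of the integrated calcium signal more than 4 SD below the library mean, with starting fluorescence not abnormally high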;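 note: negative B-score means reduced calcium response which marks RGS4 activation or potentiation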
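test system = M3R-expressing HEK293 line, RGS4 induced by doxycycline | probe or stimulus = carbachol at ECmax as muscarinic agonist stimulus | timing = dye loading 30 min 37 °C, buffer rest 30 min RT | signal = calcium dye Fluo4 fluorescence | evaluation = B score from integrated fluorescence ratio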
MrgX1 antag: antagonists of human MrgX1 receptor, primary screen, HEK293 cells, Fluo-4 calcium flux | Mas-related G-protein coupled receptor member X1 (Homo sapiens), Q96LB2 | BAM8-22 antagonism; active compounds read low | B-score at 10 µM | 310,000 compounds, 1.3% hits | AID 588676, 2011;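 active = calcium-response B-score plate-corrected more than 3 library SD below zero, starting fluorescence within 5 deviations, no agonist response on first addition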;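 note: peak minus trough fluorescence over baseline after final BAM8-22 challenge near maximal dose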
MrgX1 ag: agonists of human MrgX1 receptor, primary screen, HEK293 cells, Fluo-4 calcium flux; 310,000 compounds, 0.44% hits; Mas-related G-protein coupled receptor member X1 (Homo sapiens), Q96LB2; Fluo-4 calcium fluorescence, agonist mode; active compounds read high; AID 588627, 2011; B-score at 10 µM;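 active = calcium response B-score plate-corrected fluorescence ratio at least 3 library SD, with starting fluorescence B-score inside 5 SD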
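Test system: HEK293 cells stably expressing human MrgX1 receptor; Input: fifteen thousand cells per well; Dosing: compound delivered in addition one of three; Schedule: overnight seeding, then 1 h dark dye loading; Technique: Fluo-4 NW calcium fluorescence; Measure: B-scored fluorescence response ratio; Controls: positive and negative controls per plate.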
RGS4 inh: RGS4 inhibitors, primary screen, cell-based, HEK293 M3R inducible RGS4, calcium flux | Regulator of G-protein signaling 4 (Homo sapiens), P49798 | Fluo-4 calcium flux; active compounds read high; triggered by carbachol at its EC20 | B-score at 10 µM | 310,000 compounds, 0.45% hits;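 active = B-score, a plate-corrected calcium signal, over three deviations above library mean, with baseline fluorescence within five deviations of library mean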;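 note: RGS4 expression induced by doxycycline in cells with stable M3 receptor; B-score is computed from the integrated fluorescence ratio over baseline after carbachol; higher B-score means a larger calcium signal and so more RGS4 inhibition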
Target sequence (P49798 whole entry, looked up): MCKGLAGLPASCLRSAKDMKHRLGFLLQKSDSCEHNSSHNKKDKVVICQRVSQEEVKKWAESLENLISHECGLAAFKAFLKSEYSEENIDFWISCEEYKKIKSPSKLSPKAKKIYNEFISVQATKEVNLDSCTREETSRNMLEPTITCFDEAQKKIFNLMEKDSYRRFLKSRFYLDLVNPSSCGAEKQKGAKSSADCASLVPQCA
MrgX1 antag conf: MrgX1 receptor antagonists, duplicate retest, confirmation, HEK293 cells, Fluo-4 calcium flux; shares compounds with MrgX1 antag; BAM8-22 calcium flux; active compounds read low; remaining BAM8-22 calcium response % of control (active compounds read low), % at 10 µM; 2,300 compounds, 19% hits;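 active = remaining agonist calcium response no higher than 100% minus 3 SD of agonist-only control wells, with starting fluorescence near control levels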;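 note: agonist BAM8-22 given at a near maximal EC90 to ECmax level; peak minus minimum fluorescence divided by baseline after agonist addition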
HEK293 Ca flux: nonspecific calcium signal in parental HEK293, confirmation, counter-screen for MrgX1 antagonist project, parental HEK293 cells, Fluo-4 calcium flux; shares compounds with MrgX1 antag; Fluo-4 calcium fluorescence, FDSS; fluorescence ratio F(max-min)/F0 at 10 µM; 4,000 compounds, 2% hits; AID 624111, 2012;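 active = duplicate-averaged calcium fluorescence ratio at least three times the standard deviation of buffer wells, a nonspecific response in parental cells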
HEK293 Ca counter: calcium response in parental HEK293 cells, primary screen, counter-screen for MrgX1 allosteric activator project, cell-based, Fluo-4 calcium flux, duplicate. fluorescence ratio F(max-min)/F0 at 10 µM. shares compounds with MrgX1 antag. 4,000 compounds, 0.4% hits. Fluo-4 fluorescence ratio; active compounds read high;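 active = calcium fluorescence ratio, averaged over duplicates, at least 3 SD of the buffer-well ratio, meaning a nonspecific response in receptor-free cells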;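 note: untransfected parental HEK293 lacking MrgX1 used as counterscreen for MrgX1 allosteric activators; fluorescence change taken during the second addition on a kinetic imager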
HEK293 Ca cntr2: calcium response in parental HEK293 cells, primary screen, counter-screen for MrgX1 agonist project, cell-based, Fluo-4 calcium flux, duplicate, agonist mode. shares compounds with MrgX1 antag. 4,000 compounds, 8.7% hits. fluorescence ratio F(max-min)/F0 at 10 µM. Fluo-4 calcium fluorescence (FDSS); active compounds read high;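 active = calcium fluorescence ratio at least three times the spread of buffer wells, meaning a non-specific response in parental cells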
Active calls of the source: *; i = inactive; / = no result shown.

SMILES | MrgX1 allo act | RGS4 act | MrgX1 antag | MrgX1 ag | RGS4 inh | MrgX1 antag conf | HEK293 Ca flux | HEK293 Ca counter | HEK293 Ca cntr2
O=C(c1cc(-c2ccc(Cl)cc2Cl)on1)N1CCCC1 | i | i | i | i | i | / | / | / | /
COc1ccccc1N1CCN(C(=O)C(=O)c2c[nH]c3ccccc23)CC1 | i | i | i | i | i | / | / | / | /
Cc1[nH]n(-c2ccccc2)c(=O)c1C=Nc1cnc2ccccc2c1 | i | i | i | i | i | / | / | / | /
Cc1ccccc1CN1C(=O)c2ccccc2S(=O)c2ccc(C(=O)NCCCN3CCOCC3)cc21 (stereo unspecified) | i | i | i | i | i | / | / | / | /
COC(=O)C1=C(C)NC(=O)CC1c1ccc(F)c(Br)c1 (stereo unspecified) | i | i | -4.6* | i | i | i | i | i | i
Cc1cnc(C(=O)OCC(=O)c2csc(N3CCCCC3)n2)cn1 | i | i | -5.7* | i | i | i | i | i | i
COc1ccc(CSc2nnc(Cc3sc(-c4ccccc4)nc3-c3ccccc3)o2)cc1 | i | i | i | i | i | / | / | / | /
CCCc1nnc(NC(=O)CCC(=O)NC2CCCc3ccccc32)s1 (stereo unspecified) | i | i | i | i | i | / | / | / | /
CCCCNC(=S)Nc1ccc(SC(F)F)cc1 | i | i | -6.9* | i | i | i | i | i | i
Cc1c(-c2ccc(F)cc2)nc(N)c(C#N)c1-c1ccco1 | i | i | i | i | i | / | / | / | /
CN(Cc1ccccc1)CC1CCCN(CCc2ccccc2F)C1 (stereo unspecified) | i | i | i | i | i | / | / | / | /
Oc1ccccc1-c1nnc(SCCN2CCOCC2)n1Cc1ccccc1 | i | i | -6.8* | i | i | i | i | i | i
O=c1[nH]c2cc(Br)cnc2nc1/C=C(\O)c1ccc(F)cc1 | i | i | -7* | i | i | 75%* | i | i | i
CCOC(=O)N1CCC(NC(=O)CS(=O)(=O)Cc2nc(-c3ccccc3C)oc2C)CC1 | i | i | -5.3* | i | i | i | i | i | i
COCCNc1ccc(S(=O)(=O)N2CCCC2)cn1 | i | i | -5* | i | i | i | i | i | i
Cc1nc2nc(SCC(=O)NCCCN3CCCC(C)C3)nn2c(C)c1Cc1ccccc1Cl (stereo unspecified) | i | i | i | i | i | / | / | / | /
CCN1CCN(/C=N/c2nc3c(s2)CCCC3)CC1 | i | i | -4.5* | i | i | i | i | i | i
CCCC1=C(C(=O)OCC)C(c2ccncc2)n2ncnc2N1 (stereo unspecified) | i | i | -6.1* | i | i | i | i | i | i
Cc1ccc(C(=O)CN2C(=O)C(=O)N(Cc3ccccc3)C2=O)cc1 | i | i | -6.4* | i | i | 80%* | i | i | i
Cc1ccc(O)c(NC(=S)NC(=O)Cc2ccc(Cl)cc2)c1 | i | -7.5* | -24* | i | i | 27%* | i | i | i
COc1cccc(C2c3c(-c4ccccc4O)n[nH]c3C(=O)N2Cc2ccco2)c1 (stereo unspecified) | i | i | i | i | i | / | / | / | /
FC(F)(F)c1cccc(NC(=S)NCc2ccccc2)c1 | i | i | -5.4* | i | i | i | i | i | 58*
COc1ccc(C(=O)N[C@H](C(=O)OCC(=O)NC(=O)c2cccn2C)C(C)C)cc1 | i | i | -4.8* | i | i | i | i | i | i
CCOCCCNc1ncnc2c1[nH]c1ccccc12 | i | i | i | i | i | / | / | / | /
O=C(CSc1nnnn1-c1cccc(Cl)c1)Nc1ccc2c(c1)CCC2 | i | i | i | i | i | / | / | / | /
SMILES | MrgX1 allo act | RGS4 act | MrgX1 antag | MrgX1 ag | RGS4 inh | MrgX1 antag conf | HEK293 Ca flux | HEK293 Ca counter | HEK293 Ca cntr2
O=C(COC(=O)Cc1ccc(Cl)cc1)Nc1ccc(OC(F)F)cc1 | i | i | i | i | i | / | / | / | /
Cc1occc1C(=O)Nc1sc2c(c1C(N)=O)CCCCC2 | i | i | -6.5* | i | i | i | i | i | i
COc1ccc(C)cc1-n1nnnc1SCC(=O)Nc1cccnc1Cl | i | i | -5.9* | i | i | i | i | i | i
COC(=O)c1ccc(NC(=O)C2C3C=CC(O3)C2C(=O)O)cc1 (stereo unspecified) | i | i | -8.7* | i | i | i | i | i | i
CC(C)N(Cc1nccn1C)C(=O)CC1C(=O)NCCN1Cc1ccc(F)c(F)c1 (stereo unspecified) | i | i | -6.5* | i | i | 72%* | i | i | i
Cc1nonc1NC(=O)CSc1nc(C23CC4CC(CC(C4)C2)C3)nc2ccccc12 | i | i | i | i | i | / | / | / | /
C=CCOc1c(Br)cc(/C=C2/C(=O)ON=C2C)cc1OC | i | i | i | i | i | / | / | / | /
Cn1nc(CC(=O)NC2CCCCCCCCCCC2)c2ccccc2c1=O | i | i | i | i | i | / | / | / | /
Cc1ccc(OC(C)C(=O)Nc2ccc(S(=O)(=O)Nc3nccs3)cc2)cc1 (stereo unspecified) | i | i | i | i | i | / | / | / | /
CC(C)Sc1cc(N2CCCC2)nc(-c2ccccc2Cl)n1 | i | i | i | i | i | / | / | / | /
CCOc1cc(/C=C(\C#N)C(=O)Nc2cccc(C(=O)O)c2)cc(Br)c1OC(=O)c1ccc(OC)cc1 | i | -8.1* | -10* | i | i | i | i | i | 50*
Cc1ccccc1C(=O)N=c1c(C#N)cc2c(=O)n3cccc(C)c3nc2n1Cc1ccco1 | i | i | i | i | i | / | / | / | /
O=C(c1ccc2ccccc2n1)N1CCN(Cc2c(F)cccc2Cl)CC1 | i | i | i | i | i | / | / | / | /
CCOc1ncccc1C(=O)Nc1c(C)n(C)n(-c2ccccc2)c1=O | i | i | i | i | i | / | / | / | /
Cc1cccc(C(=O)NCC(=O)N2CCN(S(=O)(=O)c3ccccc3)CC2)c1 | i | i | -4.6* | i | i | i | i | i | i

Assay outcomes: PubChem, Johns Hopkins Ion Channel Center
